Rows were chosen to be rich in hits. Some 2% of all compounds tested hit in one or more screens of this group.
PG9 Ab binder = PG9 antibody binding by small molecule. TR-FRET gp120-PG9 antibody binding. inhibition, % at 6.7 µM. 0.43% of 360,000 active. AID 624416; in the data active = inhibition above about 8.5%
NR2E3 ag-1 = agonists of human NR2E3 nuclear receptor | Q9Y5X4 | CHO-S Gal4-NCOR/VP16-NR2E3 two-hybrid, luciferase | inhibition of corepressor binding, % at 3.98 µM | 0.35% of 360,000 active;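 active = inhibition above the mean of all tested compounds plus 3 SD, cut at about 70% in these data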;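 also: higher means lower luciferase signal from less NR2E3 corepressor binding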
Rev-erbA mod = modulates human Rev-erb alpha binding to DNA; P20393; Rev-erbα–FITC-DNA binding, fluorescence polarization, 90 min; activity, % at 10 µM; 0.79% of 370,000 active;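 active = activity above about 14%, limit read from the data; passing the limit was not always enough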
Target sequence (P20393 whole entry, looked up): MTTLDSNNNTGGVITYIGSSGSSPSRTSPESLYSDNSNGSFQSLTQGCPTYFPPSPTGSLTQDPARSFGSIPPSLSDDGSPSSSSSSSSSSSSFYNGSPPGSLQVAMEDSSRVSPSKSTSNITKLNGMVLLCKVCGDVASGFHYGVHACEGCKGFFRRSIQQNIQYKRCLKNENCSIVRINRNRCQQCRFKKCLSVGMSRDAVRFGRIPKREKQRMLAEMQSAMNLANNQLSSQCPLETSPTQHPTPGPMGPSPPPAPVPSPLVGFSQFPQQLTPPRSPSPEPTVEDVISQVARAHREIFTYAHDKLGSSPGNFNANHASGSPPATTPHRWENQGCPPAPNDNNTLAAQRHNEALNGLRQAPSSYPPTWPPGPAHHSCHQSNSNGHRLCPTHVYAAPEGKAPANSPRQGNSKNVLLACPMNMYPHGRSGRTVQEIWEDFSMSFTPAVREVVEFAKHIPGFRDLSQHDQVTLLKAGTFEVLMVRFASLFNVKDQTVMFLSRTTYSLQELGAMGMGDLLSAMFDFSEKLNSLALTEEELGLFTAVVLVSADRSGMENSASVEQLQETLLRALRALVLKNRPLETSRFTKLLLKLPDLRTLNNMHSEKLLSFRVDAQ
Neddylation inh = inhibitors of human cullin neddylation; P61081+Q13564; TR-FRET cullin neddylation, biochemical; calls only at 25 µM; 0.58% of 360,000 active; in the data active = inhibition above about 36%
NR2E3 ag-2 = NR2E3 (human) agonism; GST-NR2E3/biotin-RetCOR TR-FRET, 1536-well; inhibition of corepressor binding, % at 4.78 µM; 0.12% of 320,000 active; AID 2300;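 active = percent inhibition above the cutoff of mean plus 3 SD of all tested compounds, set per screening campaign, cut at about 20% in these data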
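Test system: GST-NR2E3 and biotin-RetCOR proteins | Quantity: 1.35 nM GST-tagged NR2E3 final | Medium: Tris pH 7.5 | Also added: 7 nM biotin-RetCOR | Dosing: Compound at 4.8 µM, single dose | Timing: 5 h at 4 °C | Detection: Time-resolved FRET | Read-out basis: Percent inhibition | Benchmarks: Biotin wells as high control, 0.6% DMSO wells as low control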
Neddyl inh conf = cullin neddylation inhibition, confirmation; shares compounds with Neddylation inh; 13% of 1,800 active; calls only at 25 µM; TR-FRET cullin neddylation biochemical assay; in the data active = inhibition above about 40%;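 also: neddylation substrate is the cullin 1 ring ligase complex with SKP2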
Calls only; . = inactive; / = not tested or not shown; + = active, no number.

SMILES | PG9 Ab binder | NR2E3 ag-1 | Rev-erbA mod | Neddylation inh | NR2E3 ag-2 | Neddyl inh conf
O=C(c1cc(-c2ccco2)nc2ccccc12)N1CCCC(C(F)(F)F)C1 (stereo not given) | . | . | . | + | . | /
COc1cc(NC(=O)c2ccccc2)ccc1NC(=O)Cc1ccccc1 | . | . | . | . | . | /
COC(=O)c1cc2ccccc2c(-c2c(OC)c(C(=O)OC)cc3ccccc23)c1OC | . | . | . | + | . | .
CNC(=O)c1ccc(Nc2nnc(-c3ccc(C)c(S(=O)(=O)NCC4CCCO4)c3)c3ccccc23)cc1 (stereo not given) | . | . | . | + | . | .
COc1ccc(C[N+]2=C(N)NC3=C(C)Cn4c(=O)n(-c5ccccc5)c(=O)n4C3C2)c(OC)c1 (stereo not given) | / | / | . | / | / | /
Clc1ccc(-c2nc3cnccn3c2Nc2ccc3c(c2)OCO3)cc1 | . | . | . | + | . | .
Cn1cc(-c2ccccc2C(N)=O)c(=O)c2cc(Cl)ccc21 | . | . | . | . | . | /
Cc1cc(/C=C(\C#N)C(=O)OCC(=O)NC(=O)NC(C)(C)C)c(C)n1CCC(C)C | . | . | . | + | . | .
O=C(NCc1ccccc1)[C@H]1CCCN1C(=O)[C@H]1CCCN1C(=O)c1cccc2ccccc12 | . | / | . | / | / | /
Cc1cc(-c2ccccc2)[nH]c(=O)c1C#N | . | . | . | + | . | /
O=C(c1cccc(Cl)c1)N1CCN(c2ccc(N3CCOCC3)nn2)CC1 | . | . | . | + | . | /
C/C=C(\C)C(=O)O[C@H](c1cc2ccc(=O)oc2cc1OC)[C@@H](O)C(C)(C)O | . | . | . | + | . | .
COC(=O)[C@]12CCCCC=C1N(Cc1ccc(OC)cc1)C(=O)[C@@H]2CC(=O)NCc1cccc(C(F)(F)F)c1 | / | / | . | / | / | /
COc1ccc(CC(NC(C)=O)C(=O)NC2CCN(c3nc(C)cc(C)c3C#N)CC2)c(OC)c1 (stereo not given) | . | . | . | + | . | .
CC1(C(=O)NS(=O)(=O)c2cccc(F)c2)CCN1C(=O)Cc1cccs1 (stereo not given) | . | . | . | . | / | /
Cc1nc2ccccc2c2oc(C(=O)NCc3ccccn3)cc12 | . | . | . | . | . | /
CC(=O)c1ccc(Nc2ccc([N+](=O)[O-])c3nonc23)cc1 | . | . | . | . | . | /
Cc1ccccc1OCC(=O)NNC(=O)Cn1[nH]c(=O)c2ccccc2c1=O | . | . | . | . | / | /
Cc1nnc(N2C(=O)C(=O)/C(=C(/O)c3ccc4c(c3)OCCO4)C2c2ccc(F)cc2)s1 (stereo not given) | . | . | . | . | . | /
COc1ccccc1NC(=O)Cn1nnc(C(=O)NCc2ccc3c(c2)OCO3)c1N | . | . | . | . | . | /
Cc1ccc(OCC(C)CN2CCC(C(O)(c3ccccc3)c3ccccc3)CC2)cc1 (stereo not given) | / | / | . | / | / | /
CCOc1ccc(Oc2c(Cl)c(Br)nn(Cc3cccc4ccccc34)c2=O)cc1 | / | / | . | / | / | /
Nc1ncccc1C(=O)OCC(=O)N1CCN(S(=O)(=O)c2ccc(Cl)cc2)CC1 | . | . | . | + | . | /
O=C(Nc1cccc(-c2ccc(N3CCOCC3)nn2)c1)c1ccc(Cl)cc1 | . | . | . | . | . | /
CCOC(=O)C1(C)CCN1C(=O)c1cccc(C#N)c1 (stereo not given) | . | . | . | . | / | /
SMILES | PG9 Ab binder | NR2E3 ag-1 | Rev-erbA mod | Neddylation inh | NR2E3 ag-2 | Neddyl inh conf
O=C(CN1CCCC1)N1CCCc2c1c(=O)oc1ccc(OCc3ccccc3)cc21 | . | . | . | + | . | /
COc1ccc(-c2cc3ccc(O)cc3oc2=O)cc1OC | . | . | . | . | . | /
Cc1nc2scc(C)n2c(=O)c1S(=O)(=O)NCC1CCN(Cc2ccc(Cl)cc2)CC1 | . | . | . | + | . | .
COCCNC(=O)CSc1ccc(-c2nc3ccccc3[nH]2)cn1 | . | . | . | + | . | +
CCOC(=O)[C@]12CCCCC/C=C\1N(CCc1ccc(Cl)cc1)C(=O)[C@H]2CC(=O)N1CCCCC1 | / | / | . | / | / | /
CN1/C(=C\C=N\O)C(C)(C)c2ccccc21 | . | . | . | . | . | /
COc1ccccc1OCc1ccc(C(=O)Nc2ccccc2)cc1 | . | . | . | . | . | /
CCCc1c(C(=O)N/N=C/c2ccc(OC)c(OCc3ccccc3)c2)nnn1-c1nonc1N | . | . | . | + | . | .
Cc1cccn2c(=O)c3cc(C(=O)N4CCCCC4C)sc3nc12 (stereo not given) | . | . | . | + | . | +
Cc1ccc2nc(-c3ccc(NC(=O)CSc4nnc(-c5cccc(Cl)c5)n4Cc4ccco4)cc3)sc2c1 | / | / | . | / | / | /
CC(C)c1ccc(/C=C/C(=O)NC(=S)Nc2ccc(CN3CCOCC3)cc2)cc1 | . | . | . | + | . | .
Cc1ccc(C(=O)Nc2ccc3c(c2)C(=O)N(CC2CCCO2)C3=O)cc1 (stereo not given) | . | . | . | + | . | /
CCN(CCC#N)c1ccc(/C=N/Nc2nc(C)cc(=O)[nH]2)c(C)c1 | . | . | . | + | . | .
CCCCOc1ccc(-c2c(C#N)c(N)nc(SCC(N)=O)c2C#N)cc1 | . | . | . | . | . | /
Cc1cc(=O)oc2c(C)c(OCC(=O)N3CC[C@@]4(O)CCCC[C@H]4C3)ccc12 | . | . | . | + | . | .
N#C/C(=C/c1cn(-c2ccccc2)nc1-c1cccc(S(=O)(=O)N2CCOCC2)c1)C(=O)NCc1ccco1 | . | . | . | + | . | .
COc1cc(NC(=O)Cc2ccccc2)ccc1NC(=O)c1ccccc1 | . | . | . | + | . | .
COc1cc(NC(=O)c2cccnc2)c(Cl)cc1NC(=O)c1ccccc1 | . | . | . | + | . | .
COc1ccc2oc(C(=O)OCC(=O)N(C)c3c(N)n(Cc4ccccc4)c(=O)[nH]c3=O)c(C)c2c1 | . | . | . | + | . | /
CCN(CC)C(=O)c1cc2c(=O)n3cccc(C)c3nc2s1 | . | . | . | / | . | /
[O-][n+]1c2ccccc2cc2ccccc21 | . | . | . | + | . | /
CC(=O)NCC1CCCN(Cc2cn(-c3ccccc3)nc2-c2ccc3c(c2)OCO3)C1 (stereo not given) | . | . | . | + | . | .
Cc1ccc(S(=O)(=O)Nc2nc(-c3ccccc3)cs2)cc1 | . | . | . | . | . | /
CC1(C(=O)Nc2cccc3ncccc23)CCN1C(=O)Cc1ccc(-c2ccccc2)cc1 (stereo not given) | . | . | . | . | / | /
Cc1ccc(-n2nc3ccc(NC(=O)C(C)C)cc3n2)cc1 | . | . | . | + | . | .
SMILES | PG9 Ab binder | NR2E3 ag-1 | Rev-erbA mod | Neddylation inh | NR2E3 ag-2 | Neddyl inh conf
CCCCN(C)C(=O)c1cc2cc3ccc(OC)cc3nc2o1 | . | . | . | + | . | +
CCOC(=O)Cc1cc(=O)n2[nH]c(C)c(-c3ccc(OC)cc3)c2n1 | . | . | . | + | . | /
CC(C(=O)Nc1ccc2nccnc2c1)N1C(=O)C2C3C=CC(C3)C2C1=O (stereo not given) | . | . | . | + | . | /
COc1ccc(-c2cc(=O)c3cc(O)ccc3o2)cc1 | . | . | . | + | . | /
Cc1ccc(Oc2nnc(-c3cccs3)c3ccccc23)cc1 | . | . | . | . | . | /
COC(=O)C1C(O)=C(C(C)=Nc2cccc3ccccc23)C(=O)CC1(C)C (stereo not given) | . | . | . | + | . | .
CCCc1c(C(=O)N/N=C/c2c(OC)ccc3ccccc23)nnn1-c1nonc1N | . | . | . | + | . | .
CCOc1ccc2[nH]c(=O)c(CN(CCO)Cc3nnnn3CCc3ccccc3)cc2c1 | . | . | . | + | . | .

Source: PubChem BioAssay (several laboratories)
